In ChEMBL document CHEMBL1142162, “Synergistic interactions of the antiretroviral protease inhibitors saquinavir and ritonavir with chloroquine and mefloquine against Plasmodium falciparum in vitro” (Antimicrob Agents Chemother, 2007) one finds EC50 and Activity data, which are given here for seven compounds.

Usually EC50 stands for the concentration that produces a half-maximal response. Lower therefore signals greater potency.

Assay type in all cases: functional, organism-based
Assay [1] concerns Plasmodium falciparum. Put plainly: Antimalarial activity against Plasmodium falciparum Dd2. In a few lines:
(§1)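 P. falciparum clones kept in modified candle jars; triplicate wells holding 100 µl culture (2% hematocrit, 1% parasitemia) plus 100 µl drug dilution or control. Growth read by tritiated hypoxanthine incorporation, media and vehicle controls on each plate. Experiments repeated at least twice; EC50 derived from pooled data of all experiments.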

Assay [2] concerns Plasmodium falciparum. Put plainly: Antimalarial activity against Plasmodium falciparum D10. In a few lines: as §1
The subject of assay [3] is Plasmodium falciparum. The assay is described as follows: Antimalarial activity against Plasmodium falciparum FAC8. The procedure, abridged: as §1

Calls of active or inactive are those of the source. The rule behind the calls is not given here.

For the compound `CC(C)C[C@H](NC(=O)[C@@H](O)[C@H](N)Cc1ccccc1)C(=O)O` [UBENIMEX], the midpoint of the response with Plasmodium falciparum [1], the EC50, lay at 5100 nM.
Still for that read-out and setting: in the case of `CC(C)C[C@H](NC(=O)[C@H]1O[C@@H]1C(=O)O)C(=O)NCCCCN=C(N)N` [E-64] it was 2900 nM.
For `O[C@@H](c1cc(C(F)(F)F)nc2c(C(F)(F)F)cccc12)[C@H]1CCCCN1` [MEFLOQUINE], the results for the EC50 with Plasmodium falciparum [2], in the assay with Plasmodium falciparum [3] and in the assay on Plasmodium falciparum [1] were 64 nM, 23 nM and 60 nM, respectively.
`CC(C)CC(=O)N[C@H](C(=O)N[C@H](C(=O)N[C@@H](CC(C)C)[C@@H](O)CC(=O)N[C@@H](C)C(=O)N[C@@H](CC(C)C)[C@@H](O)CC(=O)O)C(C)C)C(C)C` [PEPSTATIN] returned an EC50 in the assay with Plasmodium falciparum [2] of 14000 nM. Besides, the outcome with Plasmodium falciparum [1] was inactive.
As to `CC(C)(C)NC(=O)[C@@H]1C[C@@H]2CCCC[C@@H]2CN1C[C@@H](O)[C@H](Cc1ccccc1)NC(=O)[C@H](CC(N)=O)NC(=O)c1ccc2ccccc2n1` [SAQUINAVIR], the EC50 in the assay with Plasmodium falciparum [2] was 5500 nM; in the assay on Plasmodium falciparum [1] it was 960 nM.
For the compound `CC(C)c1nc(CN(C)C(=O)N[C@H](C(=O)N[C@@H](Cc2ccccc2)C[C@H](O)[C@H](Cc2ccccc2)NC(=O)OCc2cncs2)C(C)C)cs1` [RITONAVIR], the EC50 in the assay on Plasmodium falciparum [2] was 1100 nM; with Plasmodium falciparum [3], 7000 nM; with Plasmodium falciparum [1], 850 nM.
In the assay with Plasmodium falciparum [1], `CCN(CC)CCCC(C)Nc1ccnc2cc(Cl)ccc12` (stereo not drawn) [CHLOROQUINE] yielded an EC50 of 55 nM.
